Experimental data reported in ChEMBL document CHEMBL4011645, “New Inhibitor Targeting Signal Transducer and Activator of Transcription 5 (STAT5) Signaling in Myeloid Leukemias” (J Med Chem, 2017).
Blank lines part the entries; values can stand above or below the compound they belong to. Active and inactive are the calls of the source. The calls are words filed in the database; no cut-off is given here.

Tests used:
KU812 cell line [1] = experiment: Antiproliferative activity against human KU812 cells at 10 uM after 24 hrs by trypan blue assay; assay type: functional, cell-based
How it was run: (§1)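 Screen at a single 10 μM, DMSO as vehicle control, growth followed at 24, 48 and 72 h. Readouts: MTT (0.2×10^5 cells/well in X-Vivo, 4 h MTT, SDS/HCl lysis, OD 570 nm) and trypan blue exclusion counts of living cells. n = 3 in triplicates, mean ± SEM.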

K562 [2] = experiment: Antiproliferative activity against human K562 cells at 10 uM after 24 hrs by MTT assay; assay type: functional, cell-based; how it was run: as §1
KU812 cell line [3] = experiment: Antiproliferative activity against human KU812 cells after 48 hrs by MTT assay; assay type: functional, cell-based; conditions: KU812, 48 h
How it was run: (§2)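 K562 or KU812 cells (RPMI/10% FBS, 37 °C, 5% CO2) exposed to 100 nM–50 μM for 48 h. 0.2×10^5 cells per well in phenol-red-free X-Vivo, MTT 4 h, lysis overnight in 10% SDS/0.003% HCl, absorbance at 570 nm. EC50 fitted; n = 3 in triplicates, mean ± SEM.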

KU812 cell line [4] = experiment: Antiproliferative activity against human KU812 cells at 10 uM after 24 hrs by MTT assay; assay type: functional, cell-based; how it was run: as §1
K562 [5] = experiment: Antiproliferative activity against human K562 cells at 10 uM after 24 hrs by trypan blue assay; assay type: functional, cell-based; how it was run: as §1
K562 [6] = experiment: Antiproliferative activity against human K562 cells after 48 hrs by MTT assay; assay type: functional, cell-based; conditions: K562, 48 h; how it was run: as §2
KU812 cell line [7] = experiment: Antiproliferative activity against human KU812 cells at 10 uM after 72 hrs by trypan blue assay; assay type: functional, cell-based; how it was run: as §1
KU812 cell line [8] = experiment: Induction of apoptosis in human KU812 cells at 10 uM after 48 hrs by FITC-Annexin V and 7-amino-actinomycin D staining-based flow cytometry method; assay type: functional, cell-based
How it was run: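 After 48 h culture with 10 μM or DMSO, 10^6 cells stained with FITC-Annexin V and 7-AAD for 15 min at 4 °C. Percentage of apoptotic cells measured by flow cytometry; n = 3 in triplicates, mean ± SEM.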

K562 [9] = experiment: Antiproliferative activity against human K562 cells at 10 uM after 48 hrs by MTT assay; assay type: functional, cell-based; how it was run: as §1
KU812 cell line [10] = experiment: Antiproliferative activity against human KU812 cells at 10 uM after 48 hrs by trypan blue assay; assay type: functional, cell-based; how it was run: as §1
K562 [11] = experiment: Antiproliferative activity against human K562 cells at 10 uM after 72 hrs by trypan blue assay; assay type: functional, cell-based; how it was run: as §1
K562 [12] = experiment: Antiproliferative activity against human K562 cells at 10 uM after 48 hrs by trypan blue assay; assay type: functional, cell-based; how it was run: as §1
K562 [13] = experiment: Antiproliferative activity against human K562 cells at 10 uM after 72 hrs by MTT assay; assay type: functional, cell-based; how it was run: as §1
KU812 cell line [14] = experiment: Antiproliferative activity against human KU812 cells at 10 uM after 48 hrs by MTT assay; assay type: functional, cell-based; how it was run: as §1
KU812 cell line [15] = experiment: Antiproliferative activity against human KU812 cells at 10 uM up to 72 hrs by MTT assay; assay type: functional, cell-based; how it was run: as §1
[16] = molecular target: T1, Signal transducer and activator of transcription 5A (Homo sapiens) (UniProt P42229); experiment: Inhibition of STAT5 phosphorylation in human KU812 cells at 10 uM after 72 hrs by Western blot method; assay type: cell-based
T1 sequence (whole entry): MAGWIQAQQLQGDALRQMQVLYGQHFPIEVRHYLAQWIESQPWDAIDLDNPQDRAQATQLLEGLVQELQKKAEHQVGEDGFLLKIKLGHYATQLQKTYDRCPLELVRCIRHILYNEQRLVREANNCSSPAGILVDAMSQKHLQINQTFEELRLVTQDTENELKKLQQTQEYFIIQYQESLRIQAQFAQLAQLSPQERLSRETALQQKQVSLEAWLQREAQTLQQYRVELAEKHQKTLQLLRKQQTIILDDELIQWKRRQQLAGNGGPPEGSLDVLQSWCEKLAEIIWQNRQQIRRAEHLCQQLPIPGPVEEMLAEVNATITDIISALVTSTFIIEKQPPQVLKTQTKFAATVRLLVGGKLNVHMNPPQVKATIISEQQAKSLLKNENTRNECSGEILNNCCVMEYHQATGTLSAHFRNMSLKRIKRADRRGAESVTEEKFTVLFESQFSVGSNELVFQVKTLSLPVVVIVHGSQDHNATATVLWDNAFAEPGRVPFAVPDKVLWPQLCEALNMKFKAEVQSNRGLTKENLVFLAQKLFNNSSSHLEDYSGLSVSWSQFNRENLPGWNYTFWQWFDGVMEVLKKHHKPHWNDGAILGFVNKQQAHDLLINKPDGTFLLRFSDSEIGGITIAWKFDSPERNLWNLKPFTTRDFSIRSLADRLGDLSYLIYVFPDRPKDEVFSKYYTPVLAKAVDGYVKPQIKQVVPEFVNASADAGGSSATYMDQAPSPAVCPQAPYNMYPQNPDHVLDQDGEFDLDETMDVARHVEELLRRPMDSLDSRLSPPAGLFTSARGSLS
How it was run: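 Western blot of KU812 cells 72 h after exposure to 10 µM. Lysates in 2x Laemmli buffer were run on SDS-PAGE and transferred to nitrocellulose. Blots were probed with P-Y694/699-STAT5 and STAT5 antibodies and detected by ECL.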

EC50 (K562 [6]): 78.1 µM
SMILES: CC1(C)CCN(CCOc2ccc3[nH]ccc3c2)c2ccccc21
Activity (KU812 cell line [1]): Active
Activity (K562 [2]): Active
EC50 (KU812 cell line [3]): 14.6 µM
Activity (KU812 cell line [4]): Active
Activity (K562 [5]): Active

EC50 (K562 [6]): 15.6 µM
SMILES: CC1(C)CCN(CCOc2ccc3[nH]ccc3c2)c2ccc(Br)cc21
EC50 (KU812 cell line [3]): 7.59 µM

EC50 (K562 [6]): 13 µM
SMILES: CC1(C)CCN(CCOc2ccc3[nH]ccc3c2)c2ccc(-c3ccc(Cl)nc3)cc21
EC50 (KU812 cell line [3]): 5.41 µM
Activity (KU812 cell line [7]): Active
Activity (KU812 cell line [8]): Active

SMILES: CC1(C)CCN(CCOc2ccc3[nH]ccc3c2)c2ccc(C(=O)C3CCCCC3)cc21
Activity (KU812 cell line [1]): Active
Activity (KU812 cell line [4]): Active
Activity (K562 [9]): Active
Activity (KU812 cell line [10]): inactive
Activity (K562 [11]): inactive
Activity (K562 [12]): Active
Activity (K562 [13]): inactive
Activity (KU812 cell line [14]): inactive

SMILES: CC1(C)CCN(CCOc2ccc3c(ccn3CC(=O)O)c2)c2ccccc21
Activity (K562 [9]): inactive
Activity (KU812 cell line [10]): inactive
Activity (K562 [12]): inactive
Activity (KU812 cell line [14]): inactive

SMILES: CC1(C)CCN(CCOc2ccc3[nH]ccc3c2)c2ccc(-c3ccccn3)cc21
Activity (KU812 cell line [7]): inactive
Activity (KU812 cell line [15]): inactive
Activity (K562 [11]): inactive
Activity (K562 [13]): inactive

inhibition [16]: Active
SMILES: CC1(C)CCN(CCOc2ccc3c(ccn3CC(=O)O)c2)c2ccc(C(=O)C3CCCCC3)cc21
EC50 (KU812 cell line [3]): 197 µM

SMILES: Cn1ccc2cc(OCCN3CCC(C)(C)c4ccccc43)ccc21
Activity (KU812 cell line [7]): inactive
Activity (KU812 cell line [15]): inactive
Activity (K562 [11]): inactive
Activity (K562 [13]): inactive

EC50 (K562 [6]): 22.7 µM
SMILES: CC1(C)CCN(CCOc2ccc3[nH]ccc3c2)c2ccc(-c3ccncc3)cc21
EC50 (KU812 cell line [3]): 9.38 µM
Activity (KU812 cell line [7]): Active
Activity (KU812 cell line [8]): Active
Activity (K562 [11]): Active

SMILES: CCOC(=O)Cn1ccc2cc(OCCN3CCC(C)(C)c4ccccc43)ccc21
Activity (KU812 cell line [7]): inactive
Activity (KU812 cell line [15]): inactive
Activity (K562 [11]): inactive
Activity (K562 [13]): inactive

SMILES: CC1(C)CCN(CCOc2ccc3[nH]ccc3c2)c2ccc(-c3cccc([N+](=O)[O-])c3)cc21
Activity (KU812 cell line [7]): inactive
Activity (KU812 cell line [15]): inactive
Activity (K562 [11]): inactive
Activity (K562 [13]): inactive
